According to paper PMC4500736 (Journal of neuroscience methods, 2015):
Where no end group is shown, it is not given here.

Key:
[1] = system: normal F344 rats; format: in vivo, rat; conditions: 300 μg intranasal 5 days a week for 3 weeks, p < 0.05
Outline: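 Normal F344 rats under light isoflurane (~1.0–3.0% with […]), supine. Striatum and SN harvested as 2 mm sections, frozen −80 °C. DA, DOPAC, HVA by HPLC-EC (ng/g wet tissue); turnover ratios; one-way ANOVA, Bonferroni.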

[2] = system: unilateral 6-OHDA lesioned F344 rats; assay: d-amphetamine-induced rotation in 6-OHDA-lesioned rats; format: in vivo, rat; conditions: animals taken out to 6 weeks (data not shown), n = 3 DNSP-11, n = 2 vehicle
[3] = system: unilateral 6-OHDA lesioned F344 rats; assay: DA and DA metabolite levels; format: in vivo, rat; conditions: 5 weeks post 6-OHDA, 300 μg intranasal daily, p < 0.01
[4] = system: unilateral 6-OHDA lesioned F344 rats; assay: TH+ fiber density in the SNpr of 6-OHDA lesioned rats; format: in vivo, rat; conditions: mean ± SEM
Outline: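 Unilateral 3-site striatal 6-OHDA lesion (right hemisphere). Intranasal test compound 300 μg or vehicle daily for 7 days pre-lesion, ~60 min before infusion, then 35 ± 3 days. Midbrain fixed in 4% paraformaldehyde for 24 h, then 15 & 30% sucrose; 30 μm coronal sections. Ipsilateral SNpr TH+ immunoreactive area measured at −5.24, −5.60 and −5.96 mm from bregma. Two-tailed unpaired t-test.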

[5] = dissolved in 0.9% sterile saline; cited from earlier work

## PPEAPAEDRSL-NH2 [DNSP-11, Dopamine neuron stimulating peptide-11]
[1]
  increase in DA turnover in the SN compared to vehicle: 34%
  increase in DA turnover in the striatum compared to vehicle: 25%
[2]
  reduction in d-amphetamine-induced rotations compared to vehicle: 21%
[3]
  reduction in DA turnover in the ipsilateral side to the lesion compared to vehicle: 39%
[4]; n = 6, vehicle 0.20 ± 0.03
  Fiber Density for the Lesioned SNpr, Rostral: 0.26 ± 0.09
[4]; n = 6, vehicle 0.22 ± 0.07
  Fiber Density for the Lesioned SNpr, Middle: 0.41 ± 0.20
[4]; n = 6, vehicle 1.10 ± 0.67
  Fiber Density for the Lesioned SNpr, Caudal: 0.91 ± 0.41
[5]
  stability in 0.9% sterile saline: stable
